Reference: ChEMBL document CHEMBL5705886, “GSK1070916, a potent Aurora B/C kinase inhibitor with broad antitumor activity in tissue culture cells and human tumor xenograft models” (Mol Cancer Ther, 2009)
Activity calls are given as the source filed them. No cut-off for these calls is given here.

How the values were obtained:
[1] = Toxicity in SCID nude mouse xenografted with human HL-60 cells assessed as drug tolerance at 100 mg/kg, ip administered once daily for 5 consecutive days with 2 days off scheduled for 2 cycles measured upto 60 days; settings: in vivo, 1440 h
SW 954 = experiment: Antiproliferative activity against human SW 954 cells assessed as inhibition of cell viability measured for 6 to 7 days by cell titer glo assay; assay type: functional, cell-based
In short: (§1)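 Cells seeded in recommended growth medium, held overnight at 37°C in 5% CO2, then exposed to serial dilutions of inhibitor for 6–7 d. A time-zero plate was read with CellTiter-Glo at dosing. Luminescent viability read at the end. No-cell wells subtracted as background, data expressed as percent of DMSO control.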

NALM-6 = experiment: Antiproliferative activity against human NALM-6 cells assessed as inhibition of cell viability measured for 6 to 7 days by cell titer glo assay; assay type: functional, cell-based
In short: (§2)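 Cells seeded in recommended growth medium, incubated overnight at 37°C in 5% CO2, then exposed to serial dilutions of inhibitor for 6–7 d. A parallel plate was read with CellTiter-Glo at compound addition as a T=0 value. The luminescent viability readout had no-cell background subtracted and was expressed as % of DMSO control.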

BC-3 = experiment: Antiproliferative activity against human BC-3 cells assessed as inhibition of cell viability measured for 6 to 7 days by cell titer glo assay; assay type: functional, cell-based
In short: (§3)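 Tumor lines plated in recommended growth media, overnight at 37°C, 5% CO2, then given serial dilutions; a T=0 plate read with CellTiter-Glo at dosing. After 6–7 d of exposure, viability read by CellTiter-Glo luminescence. No-cell wells subtracted, data expressed as % of DMSO control.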

[2] = Antiproliferative activity against human BCP-1 cells assessed as inhibition of cell viability measured for 6 to 7 days by cell titer glo assay; assay type: functional, cell-based
In short: as §3

[3] = Toxicity in SCID nude mouse xenografted with human COLO 205 cells assessed as drug tolerance at 25 to 100 mg/kg, ip administered once daily for 5 consecutive days with 2 days off scheduled for 2 cycles measured upto 60 days; assay type: organism-based; settings: in vivo, 1440 h, dose 25-100 mg/kg, time 60 day
SU-DHL-5 = experiment: Antiproliferative activity against human SU-DHL-5 cells assessed as inhibition of cell viability measured for 6 to 7 days by cell titer glo assay; assay type: functional, cell-based
In short: as §1

HH = experiment: Antiproliferative activity against human HH cells assessed as inhibition of cell viability measured for 6 to 7 days by cell titer glo assay; assay type: functional, cell-based
In short: as §2

COLO 205 = experiment: Antiproliferative activity against human COLO 205 cells assessed as inhibition of cell viability measured for 6 to 7 days by cell titer glo assay; assay type: functional, cell-based
In short: as §3

CMK = experiment: Antiproliferative activity against human CMK cells assessed as inhibition of cell viability measured for 6 to 7 days by cell titer glo assay; assay type: functional, cell-based
In short: as §3

NU-DUL-1 = experiment: Antiproliferative activity against human NU-DUL-1 cells assessed as inhibition of cell viability measured for 6 to 7 days by cell titer glo assay; assay type: functional, cell-based
In short: as §1

P3HR-1 = experiment: Antiproliferative activity against human P3HR-1 cells assessed as inhibition of cell viability measured for 6 to 7 days by cell titer glo assay; assay type: functional, cell-based
In short: as §1

THP-1 = experiment: Antiproliferative activity against human THP-1 cells assessed as inhibition of cell viability measured for 6 to 7 days by cell titer glo assay; assay type: functional, cell-based
In short: as §1

EB2 = experiment: Antiproliferative activity against human EB2 cells assessed as inhibition of cell viability measured for 6 to 7 days by cell titer glo assay; assay type: functional, cell-based
In short: as §3

NCI-H630 = experiment: Antiproliferative activity against human NCI-H630 cells assessed as inhibition of cell viability measured for 6 to 7 days by cell titer glo assay; assay type: functional, cell-based
In short: as §1

HD-MY-Z = experiment: Antiproliferative activity against human HD-MY-Z cells assessed as inhibition of cell viability measured for 6 to 7 days by cell titer glo assay; assay type: functional, cell-based
In short: as §3

HEL 92.1.7 = experiment: Antiproliferative activity against human HEL 92.1.7 cells assessed as inhibition of cell viability measured for 6 to 7 days by cell titer glo assay; assay type: functional, cell-based
In short: as §3

DG-75 = experiment: Antiproliferative activity against human DG-75 cells assessed as inhibition of cell viability measured for 6 to 7 days by cell titer glo assay; assay type: functional, cell-based
In short: as §3

OVCAR-4 = experiment: Antiproliferative activity against human OVCAR-4 cells assessed as inhibition of cell viability measured for 6 to 7 days by cell titer glo assay; assay type: functional, cell-based
In short: as §1

MIA PaCa-2 = experiment: Antiproliferative activity against human Mia PaCa cells assessed as inhibition of cell viability measured for 6 to 7 days by cell titer glo assay; assay type: functional, cell-based
In short: as §2

[4] = Antiproliferative activity against human DND41 cells assessed as inhibition of cell viability measured for 6 to 7 days by cell titer glo assay; assay type: functional, cell-based
In short: as §3

[5] = Antiproliferative activity against human CEM/C1 cells assessed as inhibition of cell viability measured for 6 to 7 days by cell titer glo assay; assay type: functional, cell-based
In short: as §3

MX1 = experiment: Antiproliferative activity against human MX1 cells assessed as inhibition of cell viability measured for 6 to 7 days by cell titer glo assay; assay type: functional, cell-based
In short: as §2

[6] = Toxicity in SCID nude mouse xenografted with human HCT-116 cells assessed as body weight loss at 25 to 100 mg/kg, ip administered once daily for 5 consecutive days with 2 days off scheduled for 3 cycles measured upto 60 days relative to control; assay type: organism-based; settings: in vivo, 1440 h, dose 25-100 mg/kg, time < 60 day
T47D = experiment: Antiproliferative activity against human T47D cells assessed as inhibition of cell viability measured for 6 to 7 days by cell titer glo assay; assay type: functional, cell-based
In short: as §1

[7] = Toxicity in SCID nude mouse xenografted with human K562 cells assessed as body weight loss at 100 mg/kg, ip administered once daily for 5 consecutive days with 2 days off scheduled for 3 cycles measured upto 60 days; assay type: organism-based; settings: in vivo, 1440 h, time < 60 day
MDA-MB-453 = experiment: Antiproliferative activity against human MDA-MB-453 cells assessed as inhibition of cell viability measured for 6 to 7 days by cell titer glo assay; assay type: functional, cell-based
In short: as §2

A549 [8] = experiment: Induction of mitotic alteration in human A549 cells formation of malformed bipolar at 12 to 330 nmol/L incubated for 24 hrs by immunofluorescent microscopy based analysis; assay type: functional, cell-based; settings: dose lower […], dose upper 330.0 nmol/L
A549 [9] = experiment: Effect on cell cycle distribution in human A549 cells assessed as increase in sub-2N DNA content at 2 to 5000 nM incubated for 24 to 72 hrs by flow cytometry based analysis; assay type: functional; settings: dose 2-5000 nM, time 24-72 hrs
SU-DHL10 = experiment: Antiproliferative activity against human SU-DHL-10 cells assessed as inhibition of cell viability measured for 6 to 7 days by cell titer glo assay; assay type: functional, cell-based
In short: as §1

ML-2 = experiment: Antiproliferative activity against human ML-2 cells assessed as inhibition of cell viability measured for 6 to 7 days by cell titer glo assay; assay type: functional, cell-based
In short: as §2

A549 [10] = experiment: Induction of mitotic alteration in human A549 cells formation of multipolar spindles at 12 to 330 nmol/L incubated for 24 hrs by immunofluorescent microscopy based analysis; assay type: functional, cell-based; settings: dose lower […], dose upper 330.0 nmol/L
U-266 = experiment: Antiproliferative activity against human U266B1 cells assessed as inhibition of cell viability measured for 6 to 7 days by cell titer glo assay; assay type: functional, cell-based
DLD-1 = experiment: Antiproliferative activity against human DLD-1 cells assessed as inhibition of cell viability measured for 6 to 7 days by cell titer glo assay; assay type: functional, cell-based
In short: as §3

RKO = experiment: Antiproliferative activity against human RKO cells assessed as inhibition of cell viability measured for 6 to 7 days by cell titer glo assay; assay type: functional, cell-based
In short: as §1

CCn1cc(-c2ccnc3[nH]c(-c4cccc(CN(C)C)c4)cc23)c(-c2ccc(NC(=O)N(C)C)cc2)n1 [GSK-1070916]
Activity [1]: Toxic
EC50 (SW 954): 11 nM
EC50 (NALM-6): 2 nM
EC50 (BC-3): 27 nM
EC50 [2]: 31 nM
Activity [3]: Non-Toxic
EC50 (SU-DHL-5): 5 nM
EC50 (HH): 18 nM
EC50 (COLO 205): 7 nM
EC50 (CMK): 27 nM
EC50 (NU-DUL-1): 4 nM
EC50 (P3HR-1): 8 nM
EC50 (THP-1): 5 nM
EC50 (EB2): 2 nM
EC50 (NCI-H630): 127 nM
EC50 (HD-MY-Z): 4 nM
EC50 (HEL 92.1.7): 60 nM
EC50 (DG-75): 18 nM
EC50 (OVCAR-4): 11 nM
EC50 (MIA PaCa-2): 3 nM
EC50 [4]: 787 nM
EC50 [5]: 6 nM
EC50 (MX1): 8 nM
Activity [6]: < 15%
EC50 (T47D): 13 nM
Activity [7]: Toxic
EC50 (MDA-MB-453): 6 nM
Activity (A549 [8]): Active
Activity (A549 [9]): Active
EC50 (SU-DHL10): 15 nM
EC50 (ML-2): 5 nM
Activity (A549 [10]): Active
EC50 (U-266): 422 nM
EC50 (DLD-1): 28 nM
EC50 (RKO): 7 nM
